Test results reported in PubChem BioAssay AID602316 (Southern Research Specialized Biocontainment Screening …, 2012).
Activity calls are given as the source filed them.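 Rule for the calls: active = inhibition of at least 30% at any tested concentration; inactive = the rest.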

What follows are molecules tested against M18 aspartyl aminopeptidase (Plasmodium falciparum 3D7) (assay: PfM18AAP enzyme inhibition, dose response, selectivity assay for PfM17LAP inhibitor project, biochemical, QFRET, H-Glu-NHMec substrate, set 3 (AID 602316)). Conditions: recombinant PfM18AAP, H-Glu-NHMec fluorogenic cleavage.
Outline: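 incubation = 90 min reaction, room temperature | material = recombinant PFM18AAP enzyme | compound dosing = 10-point twofold series, 100 to 0.2 µM, 2% DMSO | reagent = H-Glu-NHMec substrate, 0.1 mM | controls = no-enzyme background wells | measure = % inhibition and fitted IC50 | replication = each dose tested in triplicate | detection = NHMec fluorescence at 370/460 nm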
With `CCC(C)Oc1ccc(CC(=O)NO)cc1` (stereo not drawn) the IC50 was 27.7 µM.
In the case of `CCCCOc1cccc(CC(=O)NO)c1`, the IC50 is reported as 29.1 µM.
For `CCCCOc1ccc(C(C)C(=O)NO)cc1` (stereo not drawn), the IC50 was 21.7 µM.
For `CCCOc1ccc(CC(=O)NO)cc1`, the IC50 was 26.1 µM.

Same assay, conditions: recombinant PfM18AAP, H-Glu-NHMec fluorogenic cleavage; at 100 µM (top of the series)
`CCCCOc1ccc(C(C)C(=O)OC)cc1` (stereo not drawn) was tested, and the inhibition was “inactive”.
In the case of `CCCCOc1ccc(CN(O)C(=O)c2ccccc2)cc1`, the inhibition is reported as “inactive”.
In the case of `CCCCOc1ccc(C(C)C(=O)O)cc1` (stereo not drawn), the inhibition is reported as “inactive”.
In the case of `CCCCOc1ccc(C(C)(C)C(=O)NO)cc1`, the inhibition is reported as “inactive”.
`CCCCOc1ccc(C(C)(C)C(=O)O)cc1` was tested, and the inhibition was “inactive”.
With `CCCOc1ccc(CC(=O)O)cc1` the inhibition was “inactive”.
For `CCCCOc1cccc(CC(=O)OC)c1`, the inhibition was “inactive”.
With `CN(C)CCOc1ccc(CC(=O)O)cc1` the inhibition was “inactive”.
For `CCCCOc1ccc(CN(O)C(C)=O)cc1`, the inhibition was “inactive”.
